Source: PubChem (Sanford-Burnham Center for Chemical Genomics)
Sampled rows, rich in hits. Any-hit rate of the full collection: about 1.5%.
APJ agonist: agonists of human apelin receptor APJ, primary screen, CHO-K1 cells, PathHunter beta-arrestin, luminescence; P35414; 0% DMSO wells, 100% apelin; activation, % at 20 µM; actives 0.11% (n = 330,000);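 active means activation more than six SD over the plate average, tested at 20 µM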;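 further: 0% = DMSO alone and 100% = apelin-13 at 10 nM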
Target sequence (P35414 whole entry, looked up): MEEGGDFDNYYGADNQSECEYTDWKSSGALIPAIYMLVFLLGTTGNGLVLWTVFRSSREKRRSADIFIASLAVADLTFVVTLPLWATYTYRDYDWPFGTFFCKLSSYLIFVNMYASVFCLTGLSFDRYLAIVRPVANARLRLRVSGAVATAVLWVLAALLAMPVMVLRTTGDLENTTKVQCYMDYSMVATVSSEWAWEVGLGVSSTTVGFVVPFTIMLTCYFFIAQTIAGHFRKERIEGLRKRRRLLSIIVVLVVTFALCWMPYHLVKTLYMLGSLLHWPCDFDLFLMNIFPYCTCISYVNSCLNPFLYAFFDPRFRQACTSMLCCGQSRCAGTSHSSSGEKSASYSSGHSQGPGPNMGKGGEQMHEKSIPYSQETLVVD
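Assay system: CHO-K1 cells stably expressing ProLink-tagged human APJ and arrestin–beta-gal acceptor. Compound dosing: 20 µM single point, 1% DMSO. Times: 16-18 h seeding, 90 min dark compound exposure, 60 min detection. Detection: beta-gal luminescence. Evaluation: APJ–arrestin association signal. Controls: negative DMSO alone, positive Apelin-13 at 10 nM.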
CXCR6 inh: CXCR6 receptor inhibitors, primary screen, cell-based, beta-arrestin, luminescence, CHO-K1 PathHunter, 1536-well. C-X-C chemokine receptor type 6 (Homo sapiens), O00574. inhibition, % at 20 µM. actives 0.36% (n = 360,000). AID 602244, 2012; in the data active means inhibition above about 34%, passing the limit was not always enough;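 further: antagonist mode with CXCL16 agonist at 10 nM final; 0% = 10 nM CXCL16 with DMSO and 100% = unstimulated wells without agonist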
EBI2 block: EBI2 receptor antagonists, beta-arrestin recruitment, primary screen, cell-based, luminescence, 7a,25-OHC stimulation, uHTS; G-protein coupled receptor 183 (Homo sapiens), P32249; 7a,25-OHC stimulated; inhibition, % at 5 µM; actives 0.81% (n = 360,000); in the data active means inhibition above about 38%;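 further: enzyme fragment complementation signal reports receptor beta-arrestin coupling in cells; 0% = agonist plus DMSO wells and 100% = wells without agonist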
APJ antag: antagonists of human apelin receptor APJ, primary screen, CHO-K1 cells, beta-arrestin complementation, luminescence; inhibition, % at 20 µM; AID 2521, 2010; actives 0.32% (n = 330,000); P35414;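 active means inhibition above about 40% at 20 µM, limit read from the data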;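 further: cells challenged with 10 nM apelin-13 agonist together with compound; plate controls were apelin-13 plus DMSO wells for no effect and DMSO wells lacking apelin-13 for full effect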
CCR6 antagonist: CCR6 receptor antagonists, primary screen, cell-based, CHO-K1, luminescence, beta-arrestin, uHTS | AID 493098, 2011 | inhibition, % at 20 µM | CHO-K1 CCR6 PathHunter beta-arrestin, CCL20-stimulated | actives 0.49% (n = 340,000) | C-C chemokine receptor type 6 (Homo sapiens), P51684;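 active means compounds whose inhibition of the agonist-driven luminescence signal at 20 µM reaches about 50%, limit read from the data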;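 further: cells stimulated with CCL20 at 14 nM final; plate controls were DMSO with CCL20 for no effect and DMSO without agonist for full effect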
EBI2 conf: EBI2 antagonist hit retest, beta-arrestin, confirmation, cell-based, single concentration, luminescence, 7a,25-OHC stimulation | AID 651997, 2013 | shares compounds with EBI2 block | 7a,25-OHC antagonism | actives 29% (n = 2,400) | inhibition, % at 5 µM;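 active means inhibition of at least 50%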
EBI2 ag: EBI2 agonist activity of antagonist hits, confirmation, counter-screen for EBI2 antagonist project, cell-based, single concentration, agonist mode, luminescence. EBI2-expressing cells, 60 min; 0% vehicle, 100% 7α,25-dihydroxycholesterol control. AID 652000, 2013. 2,400 tested, under 10 active. activation, % at 5 µM. shares compounds with EBI2 block;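 active means activation of at least 50%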
bGal cs: E. coli beta-galactosidase enzyme inhibition, confirmation, counter-screen for EBI2 antagonist project, biochemical, luminescence, single concentration | shares compounds with EBI2 block | purified beta-galactosidase, luminescent Galacton Star, 15 min | inhibition, % at 5 µM | actives 1% (n = 2,400) | AID 652176, 2013;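 active means replicate-average signal at least 3 plate SD below neutral wells, shown as high inhibition, flagging enzyme-inhibiting false positives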;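 further: 0% = DMSO wells with enzyme and 100% = wells lacking enzyme; higher means stronger loss of beta-gal luminescence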
An asterisk follows results filed as active; nt = no result shown.

SMILES	APJ agonist	CXCR6 inh	EBI2 block	APJ antag	CCR6 antagonist	EBI2 conf	EBI2 ag	bGal cs
CCOC(=O)N1CCN(C(=O)/C=C/c2ccc(OC)cc2)CC1	-5	3	90*	-7	-5	75*	-2	-11
O=C(Nc1nnc([C@@H]2C[C@H](O)[C@@H](CO)O2)s1)c1cccc2ccccc12	nt	-3	1	nt	nt	nt	nt	nt
COc1ccc(/C=C/CN2CCC(C(=O)NC(c3ccc(F)cc3)c3ccc4ccccc4n3)CC2)cc1 (stereo not given)	nt	10	60*	nt	nt	26	-1	-6
COc1ccc(CNc2ccc(-c3ccc(OC)cc3)nn2)cc1	3	10	74*	7	-4	39	0	4
CCN1CCN(C(=O)/C=C/c2ccc3c(c2)OCO3)CC1	-2	0	66*	-3	16	48	0	4
CC(C)(C)[C@H]1C=C(C(=O)NC2CC2)O[C@@H](OCCCCO)C1	2	-10	0	13	-1	nt	nt	nt
CC(=O)Nc1ccc(S(=O)(=O)Nc2cccc3cccnc23)cc1	-4	-4	-7	8	32	nt	nt	nt
N#Cc1ccc(OCC(=O)N2CCN(S(=O)(=O)c3cccc(Cl)c3)CC2)cc1	-1	-6	54*	-10	7	21	1	8
O=C(c1cc2ccccc2o1)N1CCN(S(=O)(=O)c2c(F)cccc2F)CC1	-3	2	63*	4	11	43	0	5
COC(=O)c1c(NC(=O)CN2CCN(Cc3ccc4c(c3)OCO4)CC2)sc(C)c1C	-5	-4	10	1	5	nt	nt	nt
COc1ccc(N(C(=O)Cn2nnc(-c3ccc(Cl)cc3)n2)C(C(=O)NCC2CCCO2)c2ccc(C)cc2)cc1 (stereo not given)	-4	-6	61*	-5	0	22	-1	-7
COC(=O)Cc1ccc(OC2(C)CCN(Cc3ccc(-c4ccccn4)cc3)C2)cc1 (stereo not given)	nt	8	-37	nt	nt	nt	nt	nt
COc1cc(OC)cc(C(=O)OCC(=O)c2ccc(S(=O)(=O)N3CCCCC3)cc2)c1	-8	23	14	22	32	nt	nt	nt
Cc1cccc(OCC(=O)NC2CCCc3ccccc32)c1C (stereo not given)	-4	1	57*	-9	12	58*	-1	-21
C(=C\c1ccccc1)/CN1CCN(C(c2cccs2)c2nnnn2-c2ccc3c(c2)OCCO3)CC1 (stereo not given)	nt	8	72*	nt	nt	30	0	-17
S=C(Nc1ccccc1)Nc1nc2ccccc2n1CCOc1ccc(Br)cc1	3	8	0	0	-7	nt	nt	nt
C=CCn1c(SCc2ccc(C(=O)Nc3ccccc3)cc2)nnc1-c1ccccc1	-5	5	49*	-30	1	15	1	10
CC(=O)Nc1ccc(NC(=O)COC(=O)CCCc2c[nH]c3ccccc23)cc1	3	-6	1	-38	-4	nt	nt	nt
C=CCn1c(-c2ccccc2OC)n[nH]c1=S	-3	0	-12	5	5	nt	nt	nt
COc1ccc(CCNC(=O)COc2ccc(N(C)S(=O)(=O)c3ccc(Cl)cc3)cc2)cc1	nt	9	63*	nt	7	34	-1	-14
O=C(/C=C/[C@H]1O[C@@H](n2ccc(=O)[nH]c2=O)[C@H](O)[C@@H]1O)NCc1cccc2ccccc12	nt	1	-11	nt	nt	nt	nt	nt
Cc1ccc(F)c(S(=O)(=O)NC(=O)C2(C)CCN2C(=O)Cc2cccs2)c1 (stereo not given)	nt	4	-10	nt	nt	nt	nt	nt
CCCCNc1c(-c2ccc(-c3ccc(C(C)=O)cc3)c(OC)c2)nc2cc(C)ccn12	2	14	67*	-4	18	52*	1	6
CCNC(=O)C1CCCN(C(=O)c2cccs2)CC1 (stereo not given)	nt	1	-5	nt	nt	nt	nt	nt
Cc1ccc(/C=C/C(=O)NC(=S)N2CCN(c3ccc(F)cc3)CC2)cc1	-3	-8	48*	-14	-6	21	-1	-10
SMILES	APJ agonist	CXCR6 inh	EBI2 block	APJ antag	CCR6 antagonist	EBI2 conf	EBI2 ag	bGal cs
N/C(=N\OC(=O)c1cccc(Cl)c1)c1ccccn1	6	-43	-18	-78	-10	nt	nt	nt
CCCOc1ccc(Oc2nc(-c3ccncc3)nc3ccccc23)cc1	-1	2	50*	-1	16	-1	-1	-13
CC1(C(=O)NCc2ccccc2)CN(S(C)(=O)=O)CC(=O)N1Cc1cccs1 (stereo not given)	nt	nt	2	nt	nt	nt	nt	nt
O=C(COc1ccccc1)NNc1nc2c(F)cc(F)cc2s1	-1	-7	3	-15	4	nt	nt	nt
Cn1c(CNc2ccc(Cl)cc2)nc2ccccc21	-4	-17	3	-3	5	nt	nt	nt
NC(=O)c1cc(S(=O)(=O)N2CCOCC2)ccc1Sc1ccccc1N	0	0	0	26	7	nt	nt	nt
Cc1nc2cc(-c3ccc(Cl)cc3)nn2c(C)c1CCC(=O)NCc1ccco1	-1	-7	50*	-15	5	43	1	1
COc1ccc(/C=C/C(=O)Nc2ccc(OC)nc2)cc1	-1	3	44*	0	3	16	0	1
O=C(/C=C/c1ccccc1)N1CCN(c2cccc(Cl)n2)CC1	-2	2	91*	5	10	82*	0	-20
Cc1cccc(S(=O)(=O)NC(=O)C2(C)CCN2C(=O)CC2CCCCC2)c1 (stereo not given)	nt	-4	-12	nt	nt	nt	nt	nt
Cc1ccc(-c2csc(N3C(=N)SCC3=O)n2)cc1	-6	nt	nt	12	39	nt	nt	nt
CCCCc1c(Cc2cccc(F)c2)ncn1CCc1ccccc1OC	nt	0	16	nt	nt	nt	nt	nt
Cc1ccc(CNC(=O)N2CCN(S(=O)(=O)c3ccccc3)CC2)cc1	-3	6	56*	-16	14	49	3	-3
O=C1COc2ccc(-c3csc(=Nc4ccc(OC(F)F)cc4)n3CC3CCCO3)cc2N1 (stereo not given)	-4	38	70*	26	72*	55*	-2	-15
N#Cc1ccc(/C=N/NC(=S)Nc2ccc(S(=O)(=O)N3CCOCC3)cc2)cc1	0	14	54*	-2	21	26	-1	-2
